In ChEMBL document CHEMBL1156386, “New cytotoxic butanolides from Litsea acutivena” (2001):
Converted amounts (≈) assume the structure as drawn.

Experiments:
Assay type in all cases: functional
P388 = test: Cytotoxicity against mouse P388 cells after 3 days by MTT assay; settings: P388, 72 h, read-out: ED50 (the source's name)
Outline: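 P-388 cells in Fisher's medium with 10% heat-inactivated FCS at 37 °C, 5% CO2. Cultures set up at 1500 cells/well in 200 µL. Compounds added at eight concentrations in triplicate. After 3 days, cells counted by MTT: formazan dissolved in DMSO, absorbance at 540 nm. ED50 = concentration giving 50% absorbance reduction versus untreated cells.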

HT-29 = test: Cytotoxicity against human HT-29 cells after 6 days by MTT assay; settings: HT-29, 144 h, read-out: ED50 (the source's name)
Outline: (§1)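 A549 grown in EMEM with Earle's salts, 0.1 mM nonessential amino acids and 10% heat-inactivated FCS; HT-29 in RPMI 1640 with 10% heat-inactivated FCS; 37 °C, 5% CO2. Seeded 1000 cells/well. Eight concentrations spanning a 128-fold range, triplicate. After 6 days, MTT (1 mg/mL) added for 5 h, formazan dissolved in DMSO, A540. ED50 = 50% absorbance reduction versus untreated cells.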

A549 = test: Cytotoxicity against human A549 cells after 6 days by MTT assay; settings: A549, 144 h, read-out: ED50 (the source's name); outline: as §1

Row | SMILES | EC50 (P388) | EC50 (HT-29) | EC50 (A549)
1 | C=Cc1cc(OC)c2oc(-c3ccc(O)c(OC)c3)cc2c1 [DEHYDROXYMETHYLAILANTHOIDOL] | > 50 µg/mL | > 50 µg/mL | > 50 µg/mL
2 | C=C1OC(=O)/C(=C\CCCCCCCCCCC)[C@@H]1O [ISOLICOMOLIDE D] | 2.97 µg/mL (≈ 10.6 µM) | 2.11 µg/mL (≈ 7.52 µM) | 2.9 µg/mL (≈ 10.3 µM)
3 | CCCCCCCCC/C=C1/C(=O)O[C@@](C)(OC)[C@H]1O [LITSEAKOLIDE D] | 1.73 µg/mL (≈ 6.08 µM) | 2 µg/mL (≈ 7.03 µM) | 2.85 µg/mL (≈ 10 µM)
4 | CCCCCCCCC/C=C1\C(=O)O[C@@](C)(OC)[C@H]1O [LITSEAKOLIDE E] | 2.94 µg/mL (≈ 10.3 µM) | 3.69 µg/mL (≈ 13 µM) | 4.89 µg/mL (≈ 17.2 µM)
5 | CCCCCCCCC/C=C1/C(=O)O[C@@](C)(OC)[C@@H]1O [LITSEAKOLIDE F] | 2.04 µg/mL (≈ 7.17 µM) | 4.39 µg/mL (≈ 15.4 µM) | 2.01 µg/mL (≈ 7.07 µM)
6 | CCCCCCCCC/C=C1\C(=O)O[C@@](C)(OC)[C@@H]1O [LITSEAKOLIDE G] | 0.97 µg/mL (≈ 3.41 µM) | 2.73 µg/mL (≈ 9.6 µM) | 1.94 µg/mL (≈ 6.82 µM)
7 | CO[C@H](C(=O)[C@@H](O)[C@@H](C)O)[C@@H]1Cc2cc3cc(O[C@H]4C[C@@H](O[C@@H]5C[C@@H](O)[C@H](O)[C@@H](C)O5)[C@H](O)[C@@H](C)O4)c(C)c(O)c3c(O)c2C(=O)[C@H]1O[C@H]1C[C@@H](O[C@@H]2C[C@@H](O)[C@@H](O[C@@H]3C[C@](C)(O)[C@H](O)[C@@H](C)O3)[C@@H](C)O2)[C@H](O)[C@@H](C)O1 [PLICAMYCIN] | 0.06 µg/mL (≈ 0.0553 µM) | 0.08 µg/mL (≈ 0.0737 µM) | 0.07 µg/mL (≈ 0.0645 µM)
